The values that follow come from PubChem BioAssay AID623894 (Johns Hopkins Ion Channel Center, 2012).

The target in the assay is Potassium channel subfamily K member 3 (Rattus norvegicus) (UniProt O54912). The experiment in a line: KCNK3 potassium channel inhibitors, SAR follow-up, selectivity assay for KCNK9 inhibitor project, cell-based, FluxOR thallium flux, CRC set 3 (AID 623894). The conditions noted are these: KCNK3-expressing cell line, FluxOR thallium flux fluorescence; for flux ratio, lower = inhibition: at 30 µM (top of the series). In a few lines: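 Assay system: tetracycline-induced KCNK3 CHO cells / Times: dye loading 90 min, compound exposure 20 min, room temperature, dark / Signal: kinetic thallium-flux fluorescence with FluxOR dye, 110 s post-stimulus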
Potassium channel subfamily K member 3 (Rattus norvegicus), sequence (O54912 whole entry, looked up): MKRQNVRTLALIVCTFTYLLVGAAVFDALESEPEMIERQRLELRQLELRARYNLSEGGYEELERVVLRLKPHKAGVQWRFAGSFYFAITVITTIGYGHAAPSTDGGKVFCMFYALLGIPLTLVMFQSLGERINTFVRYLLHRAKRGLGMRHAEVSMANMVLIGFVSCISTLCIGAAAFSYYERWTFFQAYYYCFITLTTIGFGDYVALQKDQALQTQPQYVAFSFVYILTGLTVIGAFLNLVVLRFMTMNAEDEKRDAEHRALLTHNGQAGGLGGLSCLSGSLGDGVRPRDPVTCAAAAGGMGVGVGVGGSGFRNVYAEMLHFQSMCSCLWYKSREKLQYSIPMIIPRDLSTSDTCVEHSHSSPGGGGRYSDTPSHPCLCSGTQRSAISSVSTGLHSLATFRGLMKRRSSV

“And” between values parts separate entries of the source, which are not always exact repeats. Equal entries are not always repeated. The source made the active and inactive calls.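 The calls were made as follows: active = peak inhibition above 30% of the KCNK3 potassium channel at some dose, plus a fitted dose response curve; inactive = no inhibition at any dose, or no fitted curve.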

Regarding `CC(C1CC2CCC1C2)n1c(SCCc2cccc(O)c2)nnc1-c1ccco1` (configuration not stated), the half-maximal inhibitory concentration (IC50) was 1660 nM. Still for that read-out and setting: to `CC(C1CC2CCC1C2)n1c(SCC(=O)N2CCN(C)CC2)nnc1-c1ccco1` (configuration not stated) belongs 24800 nM; to `C[C@H]([C@@H]1CC2CC[C@H]1C2)n1c(-c2ccccc2F)n[nH]c1=S`, 121 nM.

With `CC(C1CC2CCC1C2)n1c(N)nnc1-c1ccco1` (configuration not stated), the “flux ratio, lower = inhibition” value was “inactive”. Turning to `COc1cccc(-c2n[nH]c(=S)n2[C@H](C)[C@@H]2CC3CC[C@H]2C3)c1`, the IC50 was 1100 nM. Turning to `CC(C1CC2CCC1C2)n1c(SCCN2CCOCC2)nnc1-c1ccco1` (configuration not stated), the “flux ratio, lower = inhibition” value was “inactive”. Consider `COc1ccc(CSc2nnc(-c3ccco3)n2C(C)C2CC3CCC2C3)cc1OC` (configuration not stated), for which the 50% inhibitory concentration (IC50) was 2190 nM. Still for that read-out and setting: to `CC([C@@H]1CC2CC[C@H]1C2)n1c(-c2ccsc2)n[nH]c1=S` (some centres not stated) belongs 1170 nM.

With `COc1ccc(C(=O)CCSc2nnc(-c3ccco3)n2C(C)C2CC3CCC2C3)cc1OC` (configuration not stated), the IC50 is 322 nM. `CC(C1CCN(C)CC1)n1c(-c2ccco2)n[nH]c1=S` (configuration not stated): the “flux ratio, lower = inhibition” value was “inactive”. On to `CC(C1CC2CCC1C2)n1c(SCCc2ccccn2)nnc1-c1ccco1` (configuration not stated), for which the IC50 was 1860 nM. Same read-out and setting: with `COc1cccc(-c2nnc(SSc3nnc(-c4cccc(OC)c4)n3C(C)C3CC4CCC3C4)n2C(C)C2CC3CCC2C3)c1` (configuration not stated) the figure was 1740 nM.

On to `C[C@H](C1CCCCC1)n1c(-c2ccsc2)n[nH]c1=S`, for which the 50% inhibitory concentration (IC50) was 6030 nM. On the same count and under the same terms, with `CC(C1C[C@H]2CCC1C2)n1c(-c2ccsc2)n[nH]c1=S` (some centres not stated) the figure was 10700 nM; with `COc1ccc(NC(=O)CSc2nnc(-c3ccco3)n2C(C)C2CC3CCC2C3)cc1OC` (configuration not stated), 30300 nM. The same measure, in the same setting: with `COc1cccc(-c2n[nH]c(=S)n2[C@H](C)C2CCCCC2)c1` the figure was 12400 nM; with `C[C@H](C1CCCCC1)n1c(-c2ccccc2F)n[nH]c1=S`, 5880 nM; with `COc1cccc(CCSc2nnc(-c3ccco3)n2C(C)C2CC3CCC2C3)c1` (configuration not stated), 893 nM. On the same count and under the same terms, to `CC(C1CC2CCC1C2)n1c(-c2ccco2)nn(CCc2ccncc2)c1=S` (configuration not stated) belongs 4720 nM.

As for `C[C@H]([C@@H]1CC2CC[C@H]1C2)n1c(-c2ccco2)n[nH]c1=S`, the IC50 is 159 nM.

Turning to `COc1ccc(CC(=O)NCc2ccccc2-c2ccccc2C(=O)NCc2ccc(F)cc2F)cc1`, the 50% inhibitory concentration (IC50) is 201 nM. Still for that read-out and setting: with `C[C@@H]([C@@H]1CC2CC[C@H]1C2)n1c(-c2ccco2)n[nH]c1=S` the figure was 818 nM and 6590 nM.
